For data set [1], the system named is HepG2. Briefly: Antiproliferative activity against human HepG2 cells after 24 hrs by MTT assay. The data set is classed as functional, cell-based. The conditions noted are these: HepG2, 24 h. In outline: (§1)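 MTT assay. 1 × 10⁴ cells per well were plated and incubated 24 h before dye was added (20 µL of 5 mg/mL MTT in PBS per well), then incubated until a purple precipitate formed. Precipitate dissolved in 150 µL DMSO after medium removal, then absorbance read.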

Another data set relates to K562. Briefly: Antiproliferative activity against human K562 cells after 24 hrs by MTT assay. Type of data set: functional, cell-based. As to conditions: K562, 24 h. The procedure, abridged: as §1
Another data set deals with SK-OV-3. Briefly: Antiproliferative activity against human SKOV3 cells after 24 hrs by MTT assay. The data set is classed as functional, cell-based. As to conditions: SK-OV-3, 24 h. In outline:
as §1

The test system of the next data set is HCT-116. Briefly: Antiproliferative activity against human HCT116 cells after 24 hrs by MTT assay. The data set is classed as functional, cell-based. The conditions noted are these: HCT-116, 24 h. In outline:
as §1

The next data set has as its system HT-29. Put plainly: Antiproliferative activity against human HT-29 cells after 24 hrs by MTT assay. Type of data set: functional, cell-based. The conditions noted are these: HT-29, 24 h. In outline: as §1
Another data set deals with SW-620. Put plainly: Antiproliferative activity against human SW620 cells after 24 hrs by MTT assay. The data set is classed as functional, cell-based. The conditions noted are these: SW-620, 24 h. The procedure, abridged:
as §1

The test system of data set [2] is HepG2. Put plainly: Inhibition of alpha-tubulin in human HepG2 cells assessed as decrease in microtubule formation at 1 uM after 24 hrs by DAPI staining-based immunofluorescence analysis. Type of data set: cell-based.
For data set [3], the system named is HepG2. Put plainly: Inhibition of alpha-tubulin in human HepG2 cells assessed as decrease in spindle formation at 1 uM after 24 hrs by DAPI staining-based immunofluorescence analysis. Type of data set: cell-based.
Data set [4] relates to HepG2. Put plainly: Cell cycle arrest in human HepG2 cells assessed as accumulation at G1 phase at 1.25 uM after 8 hrs by propidium iodide staining-based flow cytometric analysis (reference value: 49.86%). The data set is classed as functional.
The test system of data set [5] is HepG2. Put plainly: Cell cycle arrest in human HepG2 cells assessed as accumulation at S phase at 1.25 uM after 8 hrs by propidium iodide staining-based flow cytometric analysis (reference value: 32.43%). Type of data set: functional.
In data set [6] the test system is HepG2. Briefly: Cell cycle arrest in human HepG2 cells assessed as accumulation at G2/M phase at 1.25 uM after 8 hrs by propidium iodide staining-based flow cytometric analysis (reference value: 17.72%). The data set is classed as functional.
In data set [7] the test system is HepG2. Put plainly: Cell cycle arrest in human HepG2 cells assessed as accumulation at G1 phase at 2.5 uM after 8 hrs by propidium iodide staining-based flow cytometric analysis (reference value: 49.86%). Type of data set: functional.
The test system of data set [8] is HepG2. Put plainly: Cell cycle arrest in human HepG2 cells assessed as accumulation at S phase at 2.5 uM after 8 hrs by propidium iodide staining-based flow cytometric analysis (reference value: 32.43%). Type of data set: functional.
Data set [9] relates to HepG2. Put plainly: Cell cycle arrest in human HepG2 cells assessed as accumulation at G2/M phase at 2.5 uM after 8 hrs by propidium iodide staining-based flow cytometric analysis (reference value: 17.72%). The data set is classed as functional.
Data set [10] relates to HepG2. Briefly: Cell cycle arrest in human HepG2 cells assessed as accumulation at G1 phase at 5 uM after 8 hrs by propidium iodide staining-based flow cytometric analysis (reference value: 49.86%). Type of data set: functional.
A further data set has as its system A549. Briefly: Antitumor activity against human A549 cells xenografted in BALB/c mouse assessed as tumor growth inhibition at 20 mg/kg, iv administered at intervals of 2 days for 18 days relative to control. The data set is classed as functional. As to conditions: read-out: GI. In outline:
(§2)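 Nude mice received 1 × 10⁷ A549 cells in 0.1 mL DMEM subcutaneously in the right gluteal region. At 100 mm³ tumour volume, 24 mice were randomised into four groups (n = 6). Test groups got 20 mg/kg in 0.2 mL physiological saline by tail vein every 2 days for 18 days. Vehicle control got saline; cisplatin 5 mg/kg weekly served as positive control. Tumour growth and body weight tracked; two-sided Student's t test.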

The subject of another data set is Mus musculus. Put plainly: Toxicity in BALB/c mouse bearing human A549 cells assessed as decrease in body weight at 20 mg/kg, iv administered at intervals of 2 days for 18 days. The data set is classed as organism-based. As to conditions: in vivo. Further details: dose 20 mg/kg, route intravenous. In outline: as §2
In data set [11] the test system is HepG2. Put plainly: Cell cycle arrest in human HepG2 cells assessed as accumulation at 5 uM after 8 hrs by propidium iodide staining-based flow cytometric analysis (reference value: 17.72%).
The test system of data set [12] is HepG2. Briefly: Cell cycle arrest in human HepG2 cells assessed as accumulation at G2/M phase at 5 uM after 8 hrs by propidium iodide staining-based flow cytometric analysis (reference value: […]).

The structures appear in SMILES notation. Active and inactive are the calls of the source. The calls are words filed in the database; no cut-off is given here. A value given as a limit tells only on which side of the number the result lay.

As for `CCN(CC)c1ccc(/C=C/C(=O)c2ccc(OC)c3c2OC(C)(C)C=C3)cc1`, the IC50 with HepG2 [1] worked out at 0.59 µM; with K562, 0.79 µM; in the data set on SK-OV-3, 0.61 µM; with HCT-116 it was 0.62 µM; with HT-29, 0.55 µM; with SW-620, 0.67 µM. The inhibition result with HepG2 [2] and in the data set on HepG2 [3] was “Active” throughout. The Activity in the data set on HepG2 [4] worked out at 40.67%; in the data set on HepG2 [5] it was 16.77%; in the data set on HepG2 [6], 42.55%; in the data set on HepG2 [7], 4.49%; in the data set with HepG2 [8], 17.17%; with HepG2 [9], 78.35%. Further, the Activity in the data set on HepG2 [10] is reported as 0%; with Mus musculus, “Non-toxic”; with HepG2 [11], 9.99%; in the data set on HepG2 [12], 90.01%. Moreover, in the data set with A549, the inhibition in vivo at 20 mg/kg came out at 84.1%.

Regarding `COc1ccc(/C=C/C(=O)c2ccc(OC)c3c2OC(C)(C)C=C3)cc1` [MILLEPACHINE], the half-maximal inhibitory concentration (IC50) in the data set on HepG2 [1] amounted to 1.51 µM; with K562, 4.56 µM; in the data set on SK-OV-3 it was 2.36 µM; with HCT-116 it was 4.66 µM; in the data set with HT-29, 3.29 µM; in the data set with SW-620, 0.76 µM. The inhibition result in the data set on HepG2 [2] and in the data set with HepG2 [3] was “Active” each time. The Activity is listed as 10.34% with HepG2 [4]; 20.35% in the data set on HepG2 [5]; 69.31% in the data set with HepG2 [6]; 2.64% in the data set with HepG2 [7]; 17.71% in the data set with HepG2 [8]; 79.65% in the data set with HepG2 [9]. Moreover, the Activity is reported as 0.66% with HepG2 [10], “Non-toxic” in the data set with Mus musculus, 91.65% in the data set on HepG2 [11] and 7.68% in the data set on HepG2 [12]. Besides, the inhibition in vivo at 20 mg/kg with A549 was found to be 69.4%.

Regarding `COc1ccc(C(=O)/C=C/c2ccccc2Cl)c2c1C=CC(C)(C)O2`, the concentration for half-maximal inhibition (IC50) in the data set on HepG2 [1], in the data set with K562, in the data set on SK-OV-3, with HCT-116, with HT-29 and with SW-620 was above 10 µM throughout.

For the molecule `COc1ccc(/C=C/C(=O)c2ccc(OC)c3c2OC(C)(C)C=C3)c(F)c1`, the half-maximal inhibitory concentration (IC50) with HepG2 [1] was 7.56 µM; in the data set on K562, above 10 µM; in the data set with SK-OV-3, 4.88 µM; with HCT-116, above 10 µM; in the data set with HT-29, above 10 µM; in the data set on SW-620, 6.57 µM.

Regarding `COc1ccc(C(=O)/C=C/c2ccc(-c3ccccc3)cc2)c2c1C=CC(C)(C)O2`, the IC50 in the data set on HepG2 [1], with K562, with SK-OV-3, with HCT-116, with HT-29 and in the data set with SW-620 was above 10 µM in each case.

Take `COc1ccc(C(=O)/C=C/c2ccc(OC)c(OC)c2OC)c2c1C=CC(C)(C)O2`: the IC50 with HepG2 [1], in the data set with K562, with SK-OV-3, in the data set with HCT-116, in the data set with HT-29 and in the data set with SW-620 was above 10 µM throughout.

With `COc1ccc(C(=O)/C=C/c2ccc(N(C)C)cc2)c2c1C=CC(C)(C)O2`, the half-maximal inhibitory concentration (IC50) in the data set on HepG2 [1] was 0.73 µM; in the data set with K562, 3.5 µM; in the data set on SK-OV-3, 2.75 µM; in the data set with HCT-116, 1.92 µM; in the data set on HT-29, 1.87 µM; in the data set with SW-620, 0.57 µM.

Take `COc1ccc(C(=O)/C=C/c2ccc3ccccc3n2)c2c1C=CC(C)(C)O2`: the IC50 came to 4.28 µM in the data set on HepG2 [1]; 3.02 µM in the data set with K562; 2.35 µM in the data set with SK-OV-3; 4.53 µM in the data set on HCT-116; 3.79 µM with HT-29; 2.25 µM in the data set on SW-620.

Turning to `COc1ccc(C(=O)/C=C/c2ccc(-n3ccnc3)cc2)c2c1C=CC(C)(C)O2`, the IC50 with HepG2 [1] was above 10 µM; with K562, above 10 µM; in the data set with SK-OV-3, 7.2 µM; in the data set with HCT-116 it was above 10 µM; in the data set on HT-29 it was above 6.6 µM; in the data set on SW-620 it was above 10 µM.

For `COc1ccc(C(=O)/C=C/c2ccc(Br)cc2)c2c1C=CC(C)(C)O2`, the half-inhibitory concentration (IC50) in the data set on HepG2 [1], in the data set with K562, in the data set with SK-OV-3, with HCT-116, in the data set with HT-29 and with SW-620 was above 10 µM each time.

In the case of `COc1ccc(C(=O)/C=C/c2cccc(O)c2)c2c1C=CC(C)(C)O2`, the IC50 in the data set on HepG2 [1], with K562, in the data set on SK-OV-3, in the data set on HCT-116, in the data set with HT-29 and with SW-620 was above 10 µM throughout.

For `COc1cc(OC)c(OC)cc1/C=C/C(=O)c1ccc(OC)c2c1OC(C)(C)C=C2`, the half-inhibitory concentration (IC50) in the data set with HepG2 [1], in the data set on K562, in the data set on SK-OV-3, with HCT-116, with HT-29 and in the data set with SW-620 was above 10 µM throughout.

`COc1ccc(C(=O)/C=C/c2cc(OC)c(OC)c(OC)c2)c2c1C=CC(C)(C)O2`: the IC50 is above 10 µM in the data set with HepG2 [1]; above 10 µM in the data set with K562; 9.7 µM with SK-OV-3; 7.65 µM in the data set with HCT-116; above 10 µM with HT-29; 9.15 µM in the data set with SW-620.

As to `COc1ccc(C(=O)/C=C/c2cccs2)c2c1C=CC(C)(C)O2`, the IC50 in the data set with HepG2 [1], with K562, with SK-OV-3, in the data set on HCT-116, in the data set on HT-29 and in the data set with SW-620 was above 10 µM each time.

As for `COc1ccc(C(=O)/C=C/c2ccsc2)c2c1C=CC(C)(C)O2`, the concentration for half-maximal inhibition (IC50) in the data set on HepG2 [1], in the data set on K562, in the data set with SK-OV-3, in the data set with HCT-116, in the data set on HT-29 and in the data set on SW-620 was above 10 µM in each case.

Values taken from ChEMBL document CHEMBL2040816, “Design, synthesis, and structure-activity relationship studies of novel millepachine derivatives as potent antiproliferative agents” (Eur J Med Chem, 2012).
